Laboratory results as given in ChEMBL document CHEMBL1629624, “In vitro and in vivo studies to characterize the clearance mechanism and potential cytochrome P450 interactions of anidulafungin” (Antimicrob Agents Chemother, 2009).
*1 amine or outer side, *2 acyl side, *3 side chain or, on linkers, in order; H or OH if unused. Where a SMILES comes first, the peptide text is derived from it. Bridges are numbered along the chain shown (N, C = ends). [ ]: non-standard residue; d: D form. The star is where a group is joined. pTerphenylCO(4''-OnC5H11) = CCCCCOc1ccc(-c2ccc(-c3ccc(C(=O)*)cc3)cc2)cc1; Orn(4R-OH,5R-OH) = O=C([C@H](C[C@@H](O)[C@@H](O)N[*:3])N[*:1])[*:2]; hTyr(3S-OH,4S-OH) = N[C@H](C(=O)O)[C@H](O)[C@@H](O)c1ccc(O)cc1; Pro(3S-OH,4S-Me) = C[C@H]1CN[C@H](C(=O)O)[C@H]1O; Hyp = O=C(O)[C@@H]1C[C@@H](O)CN1

Tests used:
[1] = Tmax in human plasma at 100 mg, iv by LC-MS/MS analysis; type: ADME, organism-based
In short: (§1)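 Nine healthy adult men, single i.v. infusion of [14C]drug over 100 min at 1 mg/min (planned 100 mg; mean delivered 88.3 mg). Heparinized blood taken from predose through day 10 and at follow-up. Parent drug in plasma measured by validated LC-MS/MS. Noncompartmental analysis; values are means (%CV).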

Cytochrome P450 1A2 = target: T1, Cytochrome P450 1A2 (Homo sapiens, UniProt P05177); assay: Inhibition of human CYP1A2; type: ADME
T1 sequence (P05177 whole entry): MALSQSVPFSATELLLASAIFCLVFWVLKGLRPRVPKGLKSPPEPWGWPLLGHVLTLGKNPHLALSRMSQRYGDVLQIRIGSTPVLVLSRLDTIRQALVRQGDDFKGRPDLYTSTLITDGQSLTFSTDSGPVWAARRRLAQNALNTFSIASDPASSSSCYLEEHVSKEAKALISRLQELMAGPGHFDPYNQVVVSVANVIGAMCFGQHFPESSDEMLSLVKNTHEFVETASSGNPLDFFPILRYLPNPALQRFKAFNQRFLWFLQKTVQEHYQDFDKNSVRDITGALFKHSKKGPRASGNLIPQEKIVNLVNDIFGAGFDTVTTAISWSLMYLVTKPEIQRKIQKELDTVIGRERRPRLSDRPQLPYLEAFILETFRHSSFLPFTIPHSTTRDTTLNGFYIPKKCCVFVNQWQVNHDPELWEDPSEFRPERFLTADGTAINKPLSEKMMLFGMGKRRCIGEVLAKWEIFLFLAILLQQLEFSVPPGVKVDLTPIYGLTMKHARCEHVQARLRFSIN

[2] = Volume of distribution at steady state in human plasma at 100 mg, iv by LC-MS/MS analysis; type: ADME, organism-based; conditions: read-out: Vdss
In short: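 Healthy adult men (n = 9), single i.v. infusion of [14C]drug over 100 min at 1 mg/min. 100 mg was planned; the mean dose actually given was 88.3 mg. Heparinized blood drawn from 0 h through day 10 and at 6–8 weeks. Parent drug in plasma measured by validated LC-MS/MS. Noncompartmental analysis, given as mean (%CV).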

Cytochrome P450 2D6 = Cytochrome P450 2D6 (Homo sapiens, UniProt P10635); assay: Inhibition of human CYP2D6; type: ADME
[3] = Mean residence time in human plasma at 100 mg, iv by LC-MS/MS analysis; type: ADME, organism-based; in short: as §1
[4] = Ratio of AUC in blood to plasma for Sprague-Dawley at 5 mg/kg, iv by liquid scintillation counting; type: ADME, organism-based; set-up: dose 5 mg/kg, route intravenous; conditions: rat, in vivo
In short: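 Male Sprague-Dawley rats, single i.v. bolus of [14C]drug. Blood by cardiac puncture from three noncannulated rats killed at each time from 0.25 to 168 h; plasma separated from an aliquot. Radioactivity by liquid scintillation counting. Parameters come from a composite profile of mean values, taking 1 g as equal to 1 ml.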

CYP2C8 = target: T2, CYP2C8 (Homo sapiens, UniProt P10632); assay: Inhibition of human CYP2C8 at 17.5 uM in presence of rosiglitazone; type: ADME; conditions: probe rosiglitazone
T2 sequence (P10632 whole entry): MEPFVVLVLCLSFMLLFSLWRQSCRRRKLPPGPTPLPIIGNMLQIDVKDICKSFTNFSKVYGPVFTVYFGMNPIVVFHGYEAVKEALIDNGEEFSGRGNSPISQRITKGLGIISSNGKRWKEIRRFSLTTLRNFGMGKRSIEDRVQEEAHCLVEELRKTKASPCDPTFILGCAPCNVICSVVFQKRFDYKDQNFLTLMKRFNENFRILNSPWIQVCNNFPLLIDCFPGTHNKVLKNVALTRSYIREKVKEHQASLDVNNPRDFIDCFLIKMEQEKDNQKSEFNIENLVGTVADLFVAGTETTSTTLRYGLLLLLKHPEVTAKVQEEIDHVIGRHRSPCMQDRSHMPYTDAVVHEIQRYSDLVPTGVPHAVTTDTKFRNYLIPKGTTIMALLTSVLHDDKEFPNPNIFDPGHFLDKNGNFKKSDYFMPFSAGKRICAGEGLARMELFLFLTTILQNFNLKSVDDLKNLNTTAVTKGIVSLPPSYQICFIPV
In short: (§2)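 Heterologously expressed human CYP2C8, with rosiglitazone N-desmethylase as the marker reaction. […] Incubations run in duplicate.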

Cytochrome P450 2B6 = target: T3, Cytochrome P450 2B6 (Homo sapiens, UniProt P20813); assay: Inhibition of human CYP2B6; type: ADME
T3 sequence (P20813 whole entry): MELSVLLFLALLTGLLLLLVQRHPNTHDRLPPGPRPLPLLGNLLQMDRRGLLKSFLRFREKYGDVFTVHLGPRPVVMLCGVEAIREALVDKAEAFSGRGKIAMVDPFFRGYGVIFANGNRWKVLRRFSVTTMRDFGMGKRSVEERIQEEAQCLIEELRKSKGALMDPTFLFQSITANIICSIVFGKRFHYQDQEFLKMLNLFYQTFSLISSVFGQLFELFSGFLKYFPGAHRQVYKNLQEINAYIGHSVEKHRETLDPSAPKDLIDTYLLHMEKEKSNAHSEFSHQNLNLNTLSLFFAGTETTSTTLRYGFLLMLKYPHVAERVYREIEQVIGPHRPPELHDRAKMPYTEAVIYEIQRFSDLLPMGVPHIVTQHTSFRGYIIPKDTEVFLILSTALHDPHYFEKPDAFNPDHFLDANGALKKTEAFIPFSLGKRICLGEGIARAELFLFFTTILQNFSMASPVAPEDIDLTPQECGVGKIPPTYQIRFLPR
In short: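 Pooled liver microsomes from 53 human donors. Marker reactions: bupropion hydroxylase for CYP2B6. Incubations run in duplicate. IC50 taken from four to six concentrations.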

Cytochrome P450 3A4 = Cytochrome P450 3A4 (Homo sapiens, UniProt P08684); assay: Inhibition of human CYP3A4; type: ADME
Cytochrome P450 2C8 [5] = target: T4, Cytochrome P450 2C8 (Homo sapiens, UniProt P10632); assay: Inhibition of human CYP2C8 using amodiaquine as a substrate; type: ADME
T4 sequence (P10632 whole entry): T2 sequence (P10632 whole entry)
In short: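 CYP2C8 measured as amodiaquine N-deethylase in pooled human liver microsomes from 53 donors. Incubations run in duplicate. IC50 fitted from the concentration series.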

Cytochrome P450 2C19 = Cytochrome P450 2C19 (Homo sapiens, UniProt P33261); assay: Inhibition of human CYP2C19; type: ADME
[6] = Cmax in human plasma at 100 mg, iv by LC-MS/MS analysis; type: ADME, organism-based; set-up: dose 100 mg, route intravenous; in short: as §1
[7] = Half life in human plasma at 100 mg, iv by LC-MS/MS analysis; type: ADME, organism-based; in short: as §1
Cytochrome P450 2C9 = Cytochrome P450 2C9 (Homo sapiens, UniProt P11712); assay: Inhibition of human CYP2C9; type: ADME
Cytochrome P450 2C8 [8] = target: T4, Cytochrome P450 2C8; assay: Inhibition of human CYP2C8 using rosiglitazone as a substrate; type: ADME; in short: as §2
Plasma = assay: Clearance in human plasma at 100 mg, iv by LC-MS/MS analysis; type: ADME, organism-based; conditions: in vivo; in short: as §1

Chain of Cytochrome P450 2D6 (P10635 whole entry): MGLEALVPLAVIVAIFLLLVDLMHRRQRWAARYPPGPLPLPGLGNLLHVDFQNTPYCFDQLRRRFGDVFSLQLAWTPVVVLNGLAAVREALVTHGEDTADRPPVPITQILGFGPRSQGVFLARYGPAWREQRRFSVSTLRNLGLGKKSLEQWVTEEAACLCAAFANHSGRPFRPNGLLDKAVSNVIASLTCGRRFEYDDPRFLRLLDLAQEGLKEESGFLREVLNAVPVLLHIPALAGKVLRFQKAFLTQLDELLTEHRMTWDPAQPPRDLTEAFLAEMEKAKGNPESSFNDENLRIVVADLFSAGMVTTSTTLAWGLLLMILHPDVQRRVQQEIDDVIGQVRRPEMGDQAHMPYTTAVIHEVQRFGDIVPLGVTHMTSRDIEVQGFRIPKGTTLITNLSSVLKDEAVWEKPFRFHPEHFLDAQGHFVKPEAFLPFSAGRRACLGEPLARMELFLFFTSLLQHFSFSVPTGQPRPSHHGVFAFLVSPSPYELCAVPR
Chain of Cytochrome P450 2C19 (P33261 whole entry): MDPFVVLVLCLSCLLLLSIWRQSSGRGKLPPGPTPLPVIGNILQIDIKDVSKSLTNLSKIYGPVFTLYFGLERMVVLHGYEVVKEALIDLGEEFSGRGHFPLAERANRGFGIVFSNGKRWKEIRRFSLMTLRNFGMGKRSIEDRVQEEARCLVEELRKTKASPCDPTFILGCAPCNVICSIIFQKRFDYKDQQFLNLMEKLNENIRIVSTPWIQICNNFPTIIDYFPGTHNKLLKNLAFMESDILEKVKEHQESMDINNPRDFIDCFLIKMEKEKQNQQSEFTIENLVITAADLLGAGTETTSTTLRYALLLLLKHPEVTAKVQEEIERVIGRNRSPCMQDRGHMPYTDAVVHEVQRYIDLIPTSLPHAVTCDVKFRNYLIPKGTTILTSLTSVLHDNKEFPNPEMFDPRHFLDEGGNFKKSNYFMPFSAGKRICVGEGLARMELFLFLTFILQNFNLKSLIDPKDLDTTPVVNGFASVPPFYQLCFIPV
Chain of Cytochrome P450 2C9 (P11712 whole entry): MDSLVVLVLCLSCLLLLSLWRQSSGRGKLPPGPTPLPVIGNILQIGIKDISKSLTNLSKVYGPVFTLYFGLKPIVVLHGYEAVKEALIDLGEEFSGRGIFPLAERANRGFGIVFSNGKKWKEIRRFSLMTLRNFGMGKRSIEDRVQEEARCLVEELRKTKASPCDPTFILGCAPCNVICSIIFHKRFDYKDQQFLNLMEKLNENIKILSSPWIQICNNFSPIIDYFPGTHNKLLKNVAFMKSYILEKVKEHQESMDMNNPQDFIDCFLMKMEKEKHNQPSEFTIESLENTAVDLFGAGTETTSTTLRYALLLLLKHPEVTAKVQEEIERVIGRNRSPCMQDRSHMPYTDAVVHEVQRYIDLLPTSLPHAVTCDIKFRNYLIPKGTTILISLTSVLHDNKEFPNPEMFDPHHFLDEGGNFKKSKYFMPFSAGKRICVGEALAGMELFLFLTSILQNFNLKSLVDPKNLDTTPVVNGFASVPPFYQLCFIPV
Chain of Cytochrome P450 3A4 (P08684 whole entry): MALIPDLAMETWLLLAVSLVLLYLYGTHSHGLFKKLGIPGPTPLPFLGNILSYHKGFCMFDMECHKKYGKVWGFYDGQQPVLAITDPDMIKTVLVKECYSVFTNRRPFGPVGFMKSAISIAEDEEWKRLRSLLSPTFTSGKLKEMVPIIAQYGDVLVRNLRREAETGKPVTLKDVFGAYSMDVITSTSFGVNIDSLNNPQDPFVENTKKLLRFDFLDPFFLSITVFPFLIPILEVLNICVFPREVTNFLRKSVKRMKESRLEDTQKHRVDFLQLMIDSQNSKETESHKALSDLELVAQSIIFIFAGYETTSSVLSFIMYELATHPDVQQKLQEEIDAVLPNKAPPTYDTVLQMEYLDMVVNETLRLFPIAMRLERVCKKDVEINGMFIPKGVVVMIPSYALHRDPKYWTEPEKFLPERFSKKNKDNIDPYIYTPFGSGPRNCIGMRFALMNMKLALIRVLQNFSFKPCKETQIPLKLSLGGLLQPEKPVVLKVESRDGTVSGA

Q: For `CCCCCOc1ccc(-c2ccc(-c3ccc(C(=O)N[C@H]4C[C@@H](O)[C@@H](O)NC(=O)[C@@H]5[C@@H](O)[C@@H](C)CN5C(=O)[C@H]([C@@H](C)O)NC(=O)[C@H]([C@H](O)[C@@H](O)c5ccc(O)cc5)NC(=O)[C@@H]5C[C@@H](O)CN5C(=O)[C@H]([C@@H](C)O)NC4=O)cc3)cc2)cc1` [ANIDULAFUNGIN] ({pTerphenylCO(4''-OnC5H11)}-[Orn(4R-OH,5R-OH)]T[Hyp][hTyr(3S-OH,4S-OH)]T[Pro(3S-OH,4S-Me)]; lactam 1-C), which Tmax [1] is on record?
A: 1.78 h

Q: And the IC50 (Cytochrome P450 1A2)?
A: > 17.5 µM

Q: What about the Vd [2] of the same molecule?
A: 32.6 L

Q: And the IC50 (Cytochrome P450 2D6)?
A: > 17.5 µM

Q: What about the MRT [3] of the same molecule?
A: 35.6 h

Q: What about the Ratio [4] of the same molecule?
A: 1.5

Q: And the inhibition at 17.5 µM (CYP2C8)?
A: 34.3%

Q: What about the IC50 (Cytochrome P450 2B6) of the same molecule?
A: > 17.5 µM

Q: And the IC50 (Cytochrome P450 3A4)?
A: > 17.5 µM

Q: And the IC50 (Cytochrome P450 2C8 [5])?
A: 12 µM

Q: What about the IC50 (Cytochrome P450 2C19) of the same molecule?
A: > 17.5 µM

Q: What about the Cmax [6] of the same molecule?
A: 3630 ng/mL

Q: What about the half-life [7] of the same molecule?
A: 27.7 h

Q: And the IC50 (Cytochrome P450 2C9)?
A: > 17.5 µM

Q: What about the IC50 (Cytochrome P450 2C8 [8]) of the same molecule?
A: > 17.5 µM

Q: What about the CL (Plasma) of the same molecule?
A: 0.913 L/h
